Bioassay records as filed in PubChem BioAssay.
This is a sample that favours compounds with a hit; in the whole collection about 1.8% have one here.
M4 ag = CHRM4 agonism in calcium assay; actives 0.14% (n = 360,000); P08173; CHO-K1 hM4/Gqi5, Fluo-8 calcium fluorescence; vehicle 0%, full acetylcholine response 100%; activation, % at 3 µM;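 active = activation above the run mean over all test wells plus 3 SD, cut at about 32% in these data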;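 note: peak over basal fluorescence ratio per well then scaled between controls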
CHRM5 PAM = potentiates acetylcholine response at human M5 receptor; actives 0.3% (n = 360,000); activation, % at 3 µM; P08912; CHO-K1 hM5, Fluo-8 calcium, ACh EC20 PAM; 0% = ACh EC20, 100% = ACh EC100; AID 624038;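 active = activation above the run cutoff, the mean activation of all test compounds plus 3 SD, cut at about 18% in these data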
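System: CHO-K1 hM5 cells. Reagent: acetylcholine, EC20 level. Compound dosing: single dose, 3 µM nominal final test concentration. Timing: Post-acetylcholine fluorescence recording 140 s. Detection: Fluo-8 calcium fluorescence. Read-out: % activation, ACh-normalized. Benchmarks: ACh EC20 and EC100 wells. Repeats: singlicate, one well per test compound.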
M5 ag = agonists of human muscarinic M5 receptor (CHRM5); CHO-K1 hM5 cells, Fluo-8 calcium fluorescence; 0% DMSO wells, 100% maximal acetylcholine response; P08912; activation, % at 3 µM; actives 0.19% (n = 360,000);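 active = activation above the run's mean over test compounds plus 3 SD, cut at about 23% in these data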;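 note: signal is peak over basal fluorescence ratio across the kinetic read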
CHRM4 antagonist = blocks acetylcholine activation of human M4 receptor; CHO-hM4 cells, ACh EC80, Fluo-8 calcium fluorescence; inhibition, % at 3 µM; actives 0.73% (n = 360,000); AID 624125;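 active = inhibition above its plate's cutoff, the mean inhibition of sample wells plus 3 SD, cut at about 27% in these data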
CHRM5 antagonist = antagonists of human muscarinic M5 receptor (CHRM5) | CHO-hM5 cells, Fluo-8 calcium fluorescence, ACh EC80 | inhibition, % at 3 µM | actives 0.59% (n = 360,000);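 active = inhibition above a per-plate cutoff, the mean of that plate's test compounds plus 3 SD, cut at about 27% in these data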
CHRM4 PAM = CHRM4 positive allosteric modulation. CHO-K1 hM4/Gqi5, Fluo-8 calcium fluorescence, ACh EC20; 0% = ACh EC20, 100% = maximal ACh. actives 0.4% (n = 360,000). P08173. activation, % at 3 µM;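 active = activation above its plate's cutoff, the mean activation of sample wells plus 3 SD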
Hits are given with their value; 0 = inactive.

SMILES	M4 ag	CHRM5 PAM	M5 ag	CHRM4 antagonist	CHRM5 antagonist	CHRM4 PAM
CCN(CC)CCNC(=O)c1ccc(NC(=O)c2ccc3c(c2)CCC3)cc1	0	0	0	0	0	0
CNc1cncc(-c2cccc(OC)c2F)n1	0	0	0	0	0	0
CCc1nc2ccc(C(=O)Nc3cc(-c4ccccc4)ccc3OC)cn2c1N(C)C(=O)c1cccc(OC)c1	0	0	0	0	0	0
N#CC(C#N)=C1C=CC=CN1/C(=C\c1ccco1)C(=O)c1ccccc1	0	0	0	30	0	0
Cn1cnnc1SCCC(=O)Nc1ccccc1	0	0	0	0	0	37.5
COC(=O)CCCCCCCCCCN1CCCCC1	0	0	0	40	0	0
COc1cccc(CNC(=O)CCC2CCCN(c3cc(C)nc(N4CCCC4)n3)C2)c1 (stereo unspecified)	0	0	0	28	0	0
C=CCC(CC=C)(NC(=O)c1ccccc1C)c1ccccc1	0	41	0	0	0	0
O=C(CC(c1ccccc1O)N1CCCCC1)N1CCCCC1 (stereo unspecified)	0	0	0	77.9	0	0
CN1CCN(NC(=O)c2ccc(Cl)cc2Cl)CC1	0	0	0	0	0	0
CCOC(=O)c1c(NC(=O)CN(CC)CC)sc2c1CCN(C(=O)OCC)C2	0	0	0	0	0	0
CCCOc1ccc(Br)cc1/C=N/NC(=O)c1cc(OC)c(OC)c(OC)c1	0	0	0	0	0	28.5
COc1cc(C2C(C#N)=C(N)N(N(C)C)C3=C2C(=O)CC(C)(C)C3)ccc1O (stereo unspecified)	0	0	0	0	0	0
CCCCN(C(=O)CCC(=O)Nc1cc(C)on1)C(C(=O)NC1CCCC1)c1ccccc1C (stereo unspecified)	0	0	0	0	0	0
O=C(NCc1ccc(F)cc1)C1C2C=CC3(CN(Cc4cccnc4)C(=O)C13)O2 (stereo unspecified)	0	0	0	0	0	28
CCN(C(=O)COC(=O)c1nc(Cl)ccc1Cl)c1c(N)n(Cc2ccccc2)c(=O)[nH]c1=O	0	0	0	0	0	0
CCOC(=O)CN(C(=O)CSc1nnc(CNc2ccc(F)cc2)n1C)c1ccccc1	0	0	0	0	0	18
CCOC(=O)c1c(-c2ccc(OC)cc2)oc2c1C(OC(C)=O)CCC2 (stereo unspecified)	0	0	0	0	0	0
COc1ccc(S(=O)(=O)N(CC(=O)O)c2ccccc2)cc1	0	0	0	0	0	22
CCCCNC(=O)c1nc(C2CCN(S(=O)(=O)c3ccc(S(C)(=O)=O)cc3)CC2)oc1-c1ccccc1	0	0	0	0	29.9	0
CC(C)(C(=O)N1CCC1(C)C(=O)NS(=O)(=O)c1cccc(Cl)c1)c1ccccc1 (stereo unspecified)	0	0	0	0	0	0
CN(C)c1ccc(NC(=O)C[n+]2ccccc2)cc1	0	0	0	0	0	0
CC(Sc1ccccc1)C(=O)N/N=C/c1ccccc1 (stereo unspecified)	0	0	0	0	0	0
O=C(c1cccs1)n1cc(C(=S)N2CCOCC2)c2ccccc21	0	0	0	0	0	0
Cc1ccc(S(=O)(=O)NCC(=O)OC(C)C(=O)NC(=O)NC2CCCCC2)cc1C (stereo unspecified)	0	0	0	0	0	0
CC(NS(=O)(=O)c1ccc(F)cc1)C(c1cccs1)N1CCOCC1 (stereo unspecified)	0	0	0	54.1	0	0
Cc1cccc2c1NC(=O)/C2=C\C(=O)c1cccs1	0	0	0	0	0	0
CN1CCCN(C(c2ccccc2)c2ccc(Cl)cc2)CC1 (stereo unspecified)	0	0	0	83	99	0
Cc1ccc(S(=O)(=O)N2CCOC2CNC(=O)C(=O)NCC(C)C)cc1 (stereo unspecified)	0	0	0	0	0	22
COc1ccc(CCNC(=O)CSc2nnnn2-c2ccccc2)cc1	0	42.5	0	0	33.5	0
